The record followed here is ChEMBL document CHEMBL2029252, “Pharmacophore-based small molecule CXCR4 ligands” (Bioorg Med Chem Lett, 2012).

The target of series [1] is C-X-C chemokine receptor type 4 (Homo sapiens) (UniProt P61073). Briefly: Displacement of [125I]-CXCL12 from CXCR4 expressed in human Jurkat cells at 10 uM relative to T140. It is filed as cell-based. Summed up: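 Competition for [125I]-CXCL12 binding to Jurkat cells, test compounds at 10 µM. Percent inhibition expressed relative to that given by the reference peptide T140, set at 100%.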
Sequence of C-X-C chemokine receptor type 4 (Homo sapiens) (P61073 whole entry): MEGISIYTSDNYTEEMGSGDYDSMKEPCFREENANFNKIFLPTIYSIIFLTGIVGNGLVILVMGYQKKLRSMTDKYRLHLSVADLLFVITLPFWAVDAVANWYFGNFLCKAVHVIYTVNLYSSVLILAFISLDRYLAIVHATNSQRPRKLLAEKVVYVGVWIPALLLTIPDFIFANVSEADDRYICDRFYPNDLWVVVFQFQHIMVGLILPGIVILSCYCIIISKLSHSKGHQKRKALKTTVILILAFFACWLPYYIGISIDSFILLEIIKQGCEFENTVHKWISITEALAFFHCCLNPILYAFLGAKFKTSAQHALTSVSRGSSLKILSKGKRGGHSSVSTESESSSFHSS

Series [2] can be described thus: Cytotoxicity against human MT4 cells assessed as reduction of cell viability. It is filed as cell-based.
Series [3] deals with Human immunodeficiency virus 1. Briefly: Antiviral activity against X4-tropic HIV1 NL4.3 infected in human MT4 cells assessed as protection from virus-induced cytopathogenicity. It is filed as functional, organism-based. As to conditions: Human immunodeficiency virus 1, NL4.3, MT4. Summed up: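 MT-4 cells infected with X4 HIV-1 strain NL4-3; readout is protection from virus-induced cytopathogenicity. EC50 = concentration giving 50% protection, mean of at least three independent experiments.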
For orientation: Cytopathic effects are the visible damage that an infection or toxin causes in cultured cells.

The test system of series [4] is Human immunodeficiency virus 1. Put plainly: Antiviral activity against R5-tropic HIV1 NL(AD8) infected in human PM1 cells expressing CCR5 assessed as protection from virus-induced cytopathogenicity at < 100 uM. It is filed as functional, organism-based.
For series [5], the system named is Human immunodeficiency virus 1. Put plainly: Antiviral activity against R5-tropic HIV1 NL(AD8) infected in human PM1 cells expressing CCR5 assessed as protection from virus-induced cytopathogenicity. It is filed as functional, organism-based. Conditions: Human immunodeficiency virus 1, NL(AD8).

Structures are written as SMILES. Calls of active or inactive are those of the source. The calls are words filed in the database; no cut-off is given here. Where only a bound is given, the exact number is not on record here.

As a reminder, the inhibition is how much of the control response was suppressed. A higher inhibition goes with a response far below the control. Broadly, the CC50 is the concentration that lowers cell viability or growth by half. In general, EC50 refers to the concentration giving half of the maximal effect. As for `C[C@@H](NC(=O)[C@H](CCCNC(=N)N)NC(=O)c1ccc(CN(Cc2ccc(F)cc2)Cc2ccccn2)cc1)c1cccc2ccccc12`, the inhibition in series [1] was determined as 0%. Further, the CC50 in series [2] came to 35 µM. The EC50 in series [3] is above 20 µM.
For `C[C@H](NC(=O)[C@H](CCCNC(=N)N)NC(=O)c1ccc(CN(Cc2ccncc2)C(=O)c2ccc(F)cc2)cc1)c1cccc2ccccc12` the same measures were 13%, 51 µM and above 20 µM.
`C[C@@H](NC(=O)[C@H](CCCNC(=N)N)NC(=O)c1ccc(CN(CCc2ccncc2)Cc2ccc(F)cc2)cc1)c1cccc2ccccc12` registered an inhibition in series [1] of 16%.
With `C[C@H](NC(=O)[C@H](CCCNC(=N)N)NC(=O)c1ccc(CN(CCc2ccncc2)C(=O)c2ccc(F)cc2)cc1)c1cccc2ccccc12`, in series [1], the inhibition was found to be 25%. Also, the CC50 in series [2] is 47 µM. The 50% effective concentration (EC50) in series [3] is above 20 µM.
Take `C[C@@H](NC(=O)[C@H](CCCNC(=N)N)NC(=O)c1ccc(CN(CCc2ccc(F)cc2)CCc2ccccn2)cc1)c1cccc2ccccc12`: the inhibition in series [1] turned out to be 13%. For the same molecule, the CC50 in series [2] is 27 µM. The EC50 in series [3] is above 20 µM.
Consider `C[C@H](NC(=O)[C@H](CCCNC(=N)N)NC(=O)c1ccc(CN(CCc2ccc(F)cc2)Cc2ccncc2)cc1)c1cccc2ccccc12`, for which the inhibition in series [1] is 26%.
Same read-out and setting: the result for `C[C@H](NC(=O)[C@H](CCCNC(=N)N)NC(=O)c1ccc(CN(CCc2ccncc2)CCc2ccc(F)cc2)cc1)c1cccc2ccccc12` reads 51%.
For `C[C@@H](NC(=O)[C@H](CCCNC(=N)N)NC(=O)c1ccc(CN(CCc2ccc(F)cc2)Cc2cccnc2)cc1)c1cccc2ccccc12`, in series [4], the outcome was inactive. The molecule further came in with an inhibition in series [1] of 79%. Further, in series [2], the 50% cytotoxic concentration (CC50) came out at 47 µM. Also, the half-maximal effective concentration (EC50) in series [3] worked out at 11 µM.
As to `C[C@@H](NC(=O)[C@H](CCCNC(=N)N)NC(=O)c1ccc(CN(Cc2cccnc2)C(=O)c2ccc(F)cc2)cc1)c1cccc2ccccc12`, the inhibition in series [1] was 11%. Besides, the CC50 in series [2] turned out to be 45 µM. The EC50 in series [3] was above 20 µM.
Turning to `C[C@H](NC(=O)[C@H](CCCNC(=N)N)NC(=O)c1ccc(CN(Cc2ccncc2)Cc2ccc(F)cc2)cc1)c1cccc2ccccc12`, the result in series [4] was inactive. This molecule yielded an inhibition in series [1] of 16%. In series [2], the half-maximal cytotoxic concentration (CC50) worked out at 44 µM. Besides, in series [3], the concentration for a half-maximal effect (EC50) amounted to 8 µM.
Take `C[C@@H](NC(=O)[C@H](CCCNC(=N)N)NC(=O)c1ccc(CN(CCc2ccc(F)cc2)CCc2cccnc2)cc1)c1cccc2ccccc12`: the outcome in series [4] was inactive. Further, the inhibition in series [1] is 69%. Moreover, in series [2], the CC50 turned out to be 11 µM. Also, the EC50 in series [3] was above 11 µM.
On to `C[C@@H](NC(=O)[C@H](CCCNC(=N)N)NC(=O)c1ccc(CN(Cc2ccncc2)C(=O)c2ccc(F)cc2)cc1)c1cccc2ccccc12`, for which the inhibition in series [1] was found to be 6%. Further, in series [2], the CC50 is 45 µM. Moreover, the EC50 in series [3] was above 20 µM.
The molecule `C[C@@H](NC(=O)[C@H](CCCNC(=N)N)NC(=O)c1ccc(CN(CCc2ccccn2)C(=O)c2ccc(F)cc2)cc1)c1cccc2ccccc12` came in with an inhibition in series [1] of 6%. The CC50 in series [2] was found to be 41 µM. In addition, in series [3], the concentration giving a half-maximal response (EC50) is above 20 µM.
In series [1], `C[C@H](NC(=O)[C@H](CCCNC(=N)N)NC(=O)c1ccc(CN(CCc2ccccn2)Cc2ccc(F)cc2)cc1)c1cccc2ccccc12` came in with an inhibition of 25%. The CC50 in series [2] came to 24 µM. The half-maximal effective concentration (EC50) in series [3] is above 20 µM.
Take `C[C@@H](NC(=O)[C@H](CCCNC(=N)N)NC(=O)c1ccc(CN(CCc2ccncc2)CCc2ccc(F)cc2)cc1)c1cccc2ccccc12`: in series [1], the inhibition was found to be 0%.
As for `C[C@@H](NC(=O)[C@H](CCCNC(=N)N)NC(=O)c1ccc(CN(CCc2ccccn2)Cc2ccc(F)cc2)cc1)c1cccc2ccccc12`, the inhibition in series [1] amounted to 4%. Besides, the CC50 in series [2] is 23 µM. In series [3], the EC50 was above 4 µM.
As to `C[C@@H](NC(=O)[C@H](CCCNC(=N)N)NC(=O)c1ccc(CN(Cc2ccncc2)Cc2ccc(F)cc2)cc1)c1cccc2ccccc12`, in series [1], the inhibition was determined as 12%. In addition, the CC50 in series [2] amounted to 39 µM. For the same molecule, the EC50 in series [3] was above 20 µM.
For the molecule `C[C@@H](NC(=O)[C@H](CCCNC(=N)N)NC(=O)c1ccc(CN(Cc2ccccn2)C(=O)c2ccc(F)cc2)cc1)c1cccc2ccccc12`, in series [1], the inhibition worked out at 3%. In addition, in series [2], the CC50 came out at 38 µM. Also, in series [3], the EC50 is above 20 µM.
Take `C[C@H](NC(=O)[C@H](CCCNC(=N)N)NC(=O)c1ccc(CN(Cc2ccc(F)cc2)Cc2cccnc2)cc1)c1cccc2ccccc12`: the inhibition in series [1] worked out at 27%. Also, the cytotoxic concentration (CC50) in series [2] turned out to be 41 µM. Further, in series [3], the half-maximal effective concentration (EC50) is above 20 µM.
Take `C[C@@H](NC(=O)[C@H](CCCNC(=N)N)NC(=O)c1ccc(CN(CCc2cccnc2)Cc2ccc(F)cc2)cc1)c1cccc2ccccc12`: the inhibition in series [1] stood at 24%.
As to `C[C@H](NC(=O)[C@H](CCCNC(=N)N)NC(=O)c1ccc(CN(Cc2ccc(F)cc2)Cc2ccccn2)cc1)c1cccc2ccccc12`, in series [1], the inhibition turned out to be 30%. In addition, the CC50 in series [2] amounted to 11 µM. Besides, the half-maximal effective concentration (EC50) in series [3] was above 4 µM.
The molecule `C[C@H](NC(=O)[C@H](CCCNC(=N)N)NC(=O)c1ccc(CNCc2ccccn2)cc1)c1cccc2ccccc12` registered an inhibition in series [1] of 100%. Besides, the CC50 in series [2] was 80 µM. Besides, the EC50 in series [3] stood at 0.33 µM.
The molecule `C[C@@H](NC(=O)[C@H](CCCNC(=N)N)NC(=O)c1ccc(CN(CCc2ccc(F)cc2)Cc2ccncc2)cc1)c1cccc2ccccc12` yielded an inhibition in series [1] of 44%.
`C[C@H](NC(=O)[C@H](CCCNC(=N)N)NC(=O)c1ccc(CN(Cc2ccccn2)C(=O)c2ccc(F)cc2)cc1)c1cccc2ccccc12` yielded an inhibition in series [1] of 36%. Moreover, the CC50 in series [2] is 37 µM. Further, the EC50 in series [3] is above 20 µM.
`C[C@@H](NC(=O)[C@H](CCCNC(=N)N)NC(=O)c1ccc(CN(Cc2ccc(F)cc2)Cc2cccnc2)cc1)c1cccc2ccccc12` showed an inhibition in series [1] of 6%. The half-maximal cytotoxic concentration (CC50) in series [2] was determined as 37 µM. Besides, the EC50 in series [3] is above 20 µM.
Consider `Cc1cn([C@H]2C[C@H](N=[N+]=[N-])[C@@H](CO)O2)c(=O)[nH]c1=O` [ZIDOVUDINE], for which, in series [2], the CC50 is 100 µM. Further, the 50% effective concentration (EC50) in series [3] turned out to be 0.058 µM.
With `C[C@H](NC(=O)[C@H](CCCNC(=N)N)NC(=O)c1ccc(CN(CCc2ccc(F)cc2)Cc2ccccn2)cc1)c1cccc2ccccc12`, the inhibition in series [1] was determined as 16%. Moreover, the half-maximal cytotoxic concentration (CC50) in series [2] was 9.9 µM. In addition, the EC50 in series [3] is above 4 µM.
For `C[C@H](NC(=O)[C@H](CCCNC(=N)N)NC(=O)c1ccc(CN(Cc2cccnc2)C(=O)c2ccc(F)cc2)cc1)c1cccc2ccccc12`, the inhibition in series [1] was determined as 14%. Besides, the cytotoxic concentration (CC50) in series [2] was 57 µM. In addition, the EC50 in series [3] is above 20 µM.
As for `C[C@@H](NC(=O)[C@H](CCCNC(=N)N)NC(=O)c1ccc(CN(CCc2ccncc2)C(=O)c2ccc(F)cc2)cc1)c1cccc2ccccc12`, in series [1], the inhibition came out at 12%.
`C[C@H](NC(=O)[C@H](CCCNC(=N)N)NC(=O)c1ccc(CN(CCc2ccc(F)cc2)CCc2cccnc2)cc1)c1cccc2ccccc12`: the inhibition in series [1] worked out at 35%.
For the molecule `COC[C@@H](c1ccc(C(F)(F)F)cc1)N1CCN(C2(C)CCN(C(=O)c3c(C)ncnc3C)CC2)C[C@@H]1C` [VICRIVIROC], in series [5], the EC50 was determined as 0.055 µM.
On to `C[C@H](NC(=O)[C@H](CCCNC(=N)N)NC(=O)c1ccc(CN(CCc2ccc(F)cc2)Cc2cccnc2)cc1)c1cccc2ccccc12`, for which the inhibition in series [1] is 36%.
In the case of `C[C@@H](NC(=O)[C@H](CCCNC(=N)N)NC(=O)c1ccc(CNC(=O)c2ccc(C(F)(F)F)cc2)cc1)c1cccc2ccccc12`, in series [2], the CC50 amounted to 66 µM. For the same molecule, the 50% effective concentration (EC50) in series [3] was 7.4 µM.
The molecule `C[C@H](NC(=O)[C@H](CCCNC(=N)N)NC(=O)c1ccc(CN(CCc2ccccn2)C(=O)c2ccc(F)cc2)cc1)c1cccc2ccccc12` registered an inhibition in series [1] of 0%. The half-maximal cytotoxic concentration (CC50) in series [2] worked out at 43 µM. Further, in series [3], the EC50 was above 20 µM.
`C[C@H](NC(=O)[C@H](CCCNC(=N)N)NC(=O)c1ccc(CN(CCc2cccnc2)C(=O)c2ccc(F)cc2)cc1)c1cccc2ccccc12` had an inhibition in series [1] of 32%.
Molecule `C[C@@H](NC(=O)[C@H](CCCNC(=N)N)NC(=O)c1ccc(CN(CCc2ccc(F)cc2)Cc2ccccn2)cc1)c1cccc2ccccc12` had an inhibition in series [1] of 15%.
In the case of `N=C(N)NCCC[C@@H]1NC(=O)[C@H](CCCNC(=N)N)NC(=O)[C@@H](Cc2ccc(O)cc2)NC(=O)CNC(=O)[C@H](Cc2ccc3ccccc3c2)NC1=O`, in series [1], the inhibition is 100%. Besides, the CC50 in series [2] is above 10 µM.
Molecule `C[C@H](NC(=O)[C@H](CCCNC(=N)N)NC(=O)c1ccc(CN(CCc2ccc(F)cc2)CCc2ccccn2)cc1)c1cccc2ccccc12` gave an inhibition in series [1] of 23%. Besides, in series [2], the cytotoxic concentration (CC50) was determined as 13 µM. Moreover, the EC50 in series [3] was above 4 µM.
As to `C[C@H](NC(=O)[C@H](CCCNC(=N)N)NC(=O)c1ccc(CN(CCc2cccnc2)Cc2ccc(F)cc2)cc1)c1cccc2ccccc12`, the outcome in series [4] was inactive. In series [1], this molecule showed an inhibition of 60%. For the same molecule, in series [2], the CC50 is 65 µM. In addition, the concentration giving a half-maximal response (EC50) in series [3] worked out at 13 µM.
Turning to `C[C@H](NC(=O)[C@H](CCCNC(=N)N)NC(=O)c1ccc(CN(CCc2ccncc2)Cc2ccc(F)cc2)cc1)c1cccc2ccccc12`, the outcome in series [4] was inactive. The inhibition in series [1] worked out at 20%. For the same molecule, the 50% cytotoxic concentration (CC50) in series [2] came to 44 µM. The EC50 in series [3] is 10 µM.
`C[C@@H](NC(=O)[C@H](CCCNC(=N)N)NC(=O)c1ccc(CN(CCc2cccnc2)C(=O)c2ccc(F)cc2)cc1)c1cccc2ccccc12` had an inhibition in series [1] of 22%.
